The values below come from ChEMBL document CHEMBL1128429, “Synthesis and structure-activity relationships of 6-heterocyclic-substituted purines as inactivation modifiers of cardiac sodium channels” (J Med Chem, 1995).

Series [1] can be described thus: Effective concentration against Xenopus oocytes expressing guinea pig heart Na channel. The format is functional, cell-based, Cavia porcellus. The following applies: oocyte. The method, boiled down:
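Guinea pig heart RNA in Xenopus oocytes, voltage clamp at 21–23 °C, integral taken at −10 mV. Three or more concentrations, n ≥ 3 each, one per oocyte. Pooled percent-change data plotted semilogarithmically; EC50 (nM giving 50% integral increase) obtained by linear regression over the range lacking significant current block.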

The species named for series [2] is Oryctolagus cuniculus. The experiment in a line: Antiarrhythmic activity was determined by measuring the concentration that produced a 20 ms increase in ERP. The class given is functional, Heart. The method, boiled down: (§1)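 Langendorff-perfused rabbit heart, equilibrated 45 min before control. ERP measured after 15 min exposure to each of five cumulative concentrations: single premature stimulus scanning diastole at twice threshold. Concentration giving a 20 ms ERP increase taken from the concentration–response curve; repeated-measures ANOVA, mean change ± SEM.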

Series [3] in a line: Inactivation processes of human heart Na channel expressed in Xenopus oocytes as increase in current at 10 uM. The class given is functional, Oocyte. The method, boiled down:
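Oocytes injected with cRNA transcribed from human cardiac Na channel (HH1) cDNA. Two-microelectrode voltage clamp at 21–23 °C, perfusion buffer with Na raised to 140 mM. Current integrated at −20 mV after the capacity transient settled. Single 10 μM exposure per oocyte; percent change in integral versus control, ± SEM.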

Series [4] is filed under the species Oryctolagus cuniculus. In words: Concentration which increased contractility by 20% in rabbit. The format is functional. The method, boiled down: (§2)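 Langendorff-perfused rabbit heart, 45 min equilibration, then five cumulative concentrations with 15 min exposure each. Contractility read as dP/dt; the nanomolar concentration raising it by 20% was derived from the concentration–response curve. Repeated-measures ANOVA, mean change from control ± SEM.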

Series [5] in a line: Effective concentration against Xenopus oocytes expressing human heart Na channel. To be noted: oocyte. The class given is functional, cell-based. Put shortly: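 HH1 human cardiac Na channel cRNA in oocytes; perfusate Na 140 mM, 21–23 °C, integral taken at −20 mV. At least three concentrations, n ≥ 3 each, single concentration per oocyte. Pooled data gave the EC50 (nM producing 50% integral increase) by linear regression over the lower, non-blocking range.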

Series [6] deals with Sodium channel protein type 5 subunit alpha (Cavia porcellus). The experiment in a line: Inactivation process of guinea pig cardiac Na channels expressed in xenopus oocytes was determined by measuring increase in current integral in presence of compound versus control at 10 uM. To be noted: oocyte.
The species entered for series [7] is Oryctolagus cuniculus. The experiment in a line: Antiarrhythmic activity was determined by measuring the concentration that produced a 20 ms increase in ERP; no effect at </= 3. The class given is functional, organism-based. To be noted: Heart. The method, boiled down:
as §1

For series [8], the species on record is Oryctolagus cuniculus. The experiment in a line: Concentration which increased contractility by 20% in rabbit; Negative inotropic effect observed. The class given is functional, organism-based. The method, boiled down: as §2
A further series is filed under the species Cavia porcellus. The experiment in a line: Effect on inactivation processes of guinea pig cardiac Na channels expressed in Xenopus oocytes was determined by measuring the increase in current integral in the presence of compound Vs control at 10 uM. The format is functional. The method, boiled down:
(§3)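 Guinea pig heart RNA injected into defolliculated stage V–VI Xenopus oocytes; two-microelectrode voltage clamp at 21–23 °C with standard HEPES buffer perfusion, pH 7.5. Current integrated at the I–V peak (−10 mV) after the capacity transient settled. One test concentration (10 μM) per oocyte; percent change in integral calculated against that oocyte's control, reported ± SEM.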

For series [9], the species on record is Oryctolagus cuniculus. In words: Concentration which increased contractility by 20% in rabbit; no effect. The class given is functional, organism-based. Put shortly:
as §2

The species named for series [10] is Oryctolagus cuniculus. In words: Concentration which increased contractility by 20% in rabbit; no effect at </=3 uM. The class given is functional, organism-based. Put shortly: as §2
The test system of another series is Oocyte. The experiment in a line: Inactivation of guinea pig cardiac Na channel expressed in Xenopus oocytes as increased current at 10 uM; insoluble. To be noted: Cavia porcellus. The format is functional, cell-based. Put shortly:
as §3

Activity calls are given as the source filed them. Where only a bound is given, the exact number is not on record here.

For `O[C@@H](CN1CCN(C(c2ccccc2)c2ccccc2)CC1)Cn1cnc(-n2cccc2)c2ncnc1-2`, the concentration for a half-maximal effect (EC50) in [1] was found to be 85 nM; in [5] it was 290 nM. The compound also showed a 20% effect concentration (EC20) in the series filed under Oryctolagus cuniculus [2] of 43 nM. For the same compound, the Change is given as 540% in series [3] and 711% in series [6]. The dP/dt in the series listed under Oryctolagus cuniculus [4] is recorded as 377 nM.
Turning to `O[C@@H](CN1CCN(C(c2ccccc2)c2ccccc2)CC1)Cn1cnc(-c2ccccc2)c2ncnc1-2`, the EC50 in series [1] worked out at 160 nM; in series [5], 1600 nM. In the series filed under Oryctolagus cuniculus [2], this compound had an EC20 of 141 nM. Besides, the Change was 201% in [3] and 378% in series [6]. Further, in the series listed under Oryctolagus cuniculus [4], the dP/dt is given as 434 nM.
Turning to `OC(CN1CCN(C(c2ccccc2)c2ccccc2)CC1)Cn1cnc2c(-n3ccnc3)ncnc21` (stereo unspecified), the EC50 in series [1] stood at 630 nM. Moreover, the concentration for an effect of 20% (EC20) in the series listed under Oryctolagus cuniculus [2] worked out at 27 nM. In the series listed under Oryctolagus cuniculus [4], this compound gave a dP/dt of 46 nM. Moreover, in [6], the Change amounted to 680%.
For the compound `O[C@H](CN1CCN(C(c2ccccc2)c2ccccc2)CC1)Cn1cnc2c(-n3cccc3)ncnc21`, the EC20 result in the series listed under Oryctolagus cuniculus [7] is “inactive”. Also, the Change in [6] worked out at 21%. In addition, in the series listed under Oryctolagus cuniculus [8], the dP/dt entry was “inactive”.
`N#Cc1cccn1-c1ncnc2c1ncn2C[C@@H](O)CN1CCN(C(c2ccccc2)c2ccccc2)CC1` showed an EC20 in the series listed under Oryctolagus cuniculus [2] of 57 nM. The Change in series [3] stood at 456%. Further, the dP/dt in the series listed under Oryctolagus cuniculus [4] is recorded as 22 nM. The same compound showed an EC50 in series [5] of 447 nM.
As for `OC(CN1CCN(C(c2ccccc2)c2ccccc2)CC1)Cn1cnc2c(-c3ccc4ccccc4c3)ncnc21` (stereo unspecified), the Change in the series filed under Cavia porcellus is given as -66%.
For the compound `O[C@@H](CN1CCN(C(c2ccccc2)c2ccccc2)CC1)Cn1cnc2c(-n3cncn3)ncnc21`, in the series filed under Oryctolagus cuniculus [2], the EC20 came out at 35 nM. The Change in [3] stood at 393%. The dP/dt in the series listed under Oryctolagus cuniculus [4] is reported as 43 nM. This compound returned a concentration for a half-maximal effect (EC50) in [5] of 920 nM.
Regarding `OC(CN1CCN(C(c2ccccc2)c2ccccc2)CC1)Cn1cnc2c(-n3cccn3)ncnc21` (stereo unspecified), the EC50 in series [1] is 158 nM. In the series filed under Oryctolagus cuniculus [2], this compound showed an EC20 of 81 nM. The compound further came in with a dP/dt in the series filed under Oryctolagus cuniculus [4] of 40 nM. Moreover, the Change in series [6] was 372%.
Turning to `O[C@@H](CN1CCN(C(c2ccccc2)c2ccccc2)CC1)Cn1cnc2c(-c3ccccc3)ncnc21`, the EC50 in [1] was found to be 526 nM; in [5] it was 2000 nM. Moreover, the dP/dt result in the series filed under Oryctolagus cuniculus [9] is “inactive”. The concentration for an effect of 20% (EC20) in the series listed under Oryctolagus cuniculus [2] was 425 nM. For the same compound, the Change in series [3] turned out to be 128%; in series [6], 413%.
For `N#Cc1ncnc2c1ncn2CC(O)CN1CCN(C(c2ccccc2)c2ccccc2)CC1` (stereo unspecified), the concentration for a half-maximal effect (EC50) in series [1] stood at 399 nM. This compound showed a 20% effect concentration (EC20) in the series filed under Oryctolagus cuniculus [2] of 260 nM. The dP/dt in the series filed under Oryctolagus cuniculus [4] is on record as 250 nM. Besides, the Change in series [6] came out at 1328%.
In series [1], `Cc1cn(-c2ncnc3c2ncn3CC(O)CN2CCN(C(c3ccccc3)c3ccccc3)CC2)cn1` (stereo unspecified) displayed an EC50 above 3000 nM. The EC20 entry in the series listed under Oryctolagus cuniculus [7] was “inactive”. The Change in [6] came out at 126%.
`Nc1ncnc2c1ncn2C[C@@H](O)CN1CCN(C(c2ccccc2)c2ccccc2)CC1` gave an EC50 in [1] of 1040 nM. Also, the EC20 in the series listed under Oryctolagus cuniculus [2] is recorded as 109 nM. For the same compound, the dP/dt in the series filed under Oryctolagus cuniculus [4] came out at 89 nM. Further, the Change in series [6] is given as 139%.
For the compound `Cc1cnn(-c2ncnc3c2ncn3CC(O)CN2CCN(C(c3ccccc3)c3ccccc3)CC2)c1` (stereo unspecified), in series [1], the EC50 was determined as 585 nM. In the series listed under Oryctolagus cuniculus [2], the 20% effect concentration (EC20) is 216 nM. Further, the dP/dt in the series listed under Oryctolagus cuniculus [4] was 300 nM. The Change in series [6] is reported as 868%.
`Nc1ncnc2c1ncn2CC(O)CN1CCN(C(c2ccccc2)c2ccccc2)CC1` (stereo unspecified) returned an EC50 in series [1] of 1410 nM. This compound yielded an EC20 in the series listed under Oryctolagus cuniculus [2] of 307 nM. The dP/dt in the series filed under Oryctolagus cuniculus [4] came out at 128 nM. Besides, the Change in [6] turned out to be 212%.
Turning to `N#Cc1cc2c(OCC(O)CN3CCN(C(c4ccccc4)c4ccccc4)CC3)cccc2[nH]1` (stereo unspecified), the EC50 in [1] was determined as 1920 nM; in [5] it was 2310 nM. This compound also displayed an EC20 in the series filed under Oryctolagus cuniculus [2] of 430 nM. The Change came out at 174% in [3] and 239% in [6]. Further, the dP/dt result in the series filed under Oryctolagus cuniculus [10] is “inactive”.
Take `OC(CN1CCN(C(c2ccccc2)c2ccccc2)CC1)Cn1cnc2cncnc21` (stereo unspecified): in series [1], the concentration for a half-maximal effect (EC50) was determined as 796 nM. The compound also showed an EC20 in the series filed under Oryctolagus cuniculus [2] of 95 nM. Besides, in the series filed under Oryctolagus cuniculus [4], the dP/dt worked out at 110 nM. Also, the Change in series [6] is 288%.
For `OC(CN1CCN(C(c2ccc(Cl)cc2)c2ccc(Cl)cc2)CC1)Cn1cnc2c(-n3cccc3)ncnc21` (stereo unspecified), the Change entry in the series with Oocyte is on record as “Insoluble”.
`OC(CN1CCN(C(c2ccccc2)c2ccccc2)CC1)Cn1cnc2c(-n3cncn3)ncnc21` (stereo unspecified): the half-maximal effective concentration (EC50) in series [1] is 204 nM. In the series filed under Oryctolagus cuniculus [2], this compound returned a 20% effect concentration (EC20) of 57 nM. The dP/dt in the series filed under Oryctolagus cuniculus [4] turned out to be 60 nM. Further, in series [6], the Change was 1664%.
On to `O[C@@H](CN1CCN(C(c2ccccc2)c2ccccc2)CC1)Cn1cnc2c(-n3cccn3)ncnc21`, for which the EC50 in series [1] worked out at 99 nM; in [5] it was 900 nM. The compound also gave a 20% effect concentration (EC20) in the series listed under Oryctolagus cuniculus [2] of 18 nM. In addition, the Change in series [3] is 540%; in [6], 1226%. In the series filed under Oryctolagus cuniculus [4], the dP/dt is 40 nM.
Compound `Cc1nccn1-c1ncnc2c1ncn2CC(O)CN1CCN(C(c2ccccc2)c2ccccc2)CC1` (stereo unspecified) yielded a 20% effect concentration (EC20) in the series listed under Oryctolagus cuniculus [2] of 90 nM. Besides, in series [3], the Change is recorded as 158%. Also, the dP/dt in the series filed under Oryctolagus cuniculus [4] is reported as 60 nM. In series [5], the 50% effective concentration (EC50) is 1260 nM.
On the same counts, the results for `O=Cc1cccn1-c1ncnc2c1ncn2C[C@@H](O)CN1CCN(C(c2ccccc2)c2ccccc2)CC1` are 17 nM, 904%, 17 nM and 78 nM.

What is called EC50 is the concentration giving half of the maximal effect. For orientation: EC20 means the concentration needed for an effect of 20%.
